According to ChEMBL document CHEMBL4376841, “Discovery of a Synergistic Inhibitor of cAMP-Response Element Binding Protein (CREB)-Mediated Gene Transcription with 666-15” (J Med Chem, 2019):
Calls of active or inactive are those of the source. The calls are words filed in the database; no cut-off is given here.

Tests used:
[1] = Drug metabolism in pH 7.4 PBS assessed as tert-butyl 3-(3-(2-(tert-butoxycarbonyloxy)-4-chlorophenylcarbamoyl)naphthalen-2-yloxy)propylcarbamate formation by NMR analysis
[2] = Inhibition of CREB (unknown origin) expressed in HEK293T cells assessed as inhibition of forskolin-induced CREB transcription activity incubated for 30 mins by luciferase reporter gene assay; type: cell-based; settings: Homo sapiens, HEK-293T, 0.5 h
Summary of the method: (§1)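 HEK293T cells were transfected for 3 h with pCRE-RLuc (Renilla luciferase driven by three tandem CRE copies), then replated and left to attach overnight. Compounds, alone or combined, were added 30 min before Fsk (10 μM), followed by 5 h at 37 °C. Renilla luciferase was normalised to well protein (RLU/μg). IC50 came from nonlinear regression; at least two independent experiments in triplicate.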

[3] = Solubility in ddIH2O; type: physicochemical; settings: ddIH2O (double-deionized water)
[4] = Drug metabolism in pH 7.4 PBS assessed as 3-(3-aminopropoxy)-N-(4-chloro-2-hydroxy-phenyl)naphthalene-2-carboxamide formation by NMR analysis
[5] = Drug metabolism in pH 7.4 PBS assessed as 3,4-Dihydronaphtho[2,3-f][1,4]oxazepin-5(2H)-one formation by NMR analysis
Homo sapiens [6] = species: Homo sapiens; experiment: (§2) Synergistic potentiation of 2-(3-(2-Aminoethoxy)-2-naphthamido)-5-chlorophenyl 3-(3- Aminopropoxy)-2-naphthoate Dihydrochloride-induced inhibition of CREB (unknown origin) expressed in HEK293T cells assessed as inhibition of forskolin-induced CREB transcription activity at 5 to 10 uM incubated for 30 mins by luciferase reporter gene assay; type: cell-based; summary of the method: as §1
[7] = Drug level in pH 7.4 PBS treated with 2-(3-(2-Aminoethoxy)-2-naphthamido)-5-chlorophenyl 3-(3- Aminopropoxy)-2-naphthoate Dihydrochloride assessed as compound formation by NMR analysis; type: physicochemical; settings: buffer
[8] = Inhibition of Kix-Kid interaction (unknown origin) by biochemical split Renilla luciferase complementation assay; design: species or system Homo sapiens
Homo sapiens [9] = species: Homo sapiens; experiment: Synergistic potentiation of 50 nM 2-(3-(2-Aminoethoxy)-2-naphthamido)-5-chlorophenyl 3-(3- Aminopropoxy)-2-naphthoate Dihydrochloride-induced inhibition of CREB in HEK293T cells assessed as inhibition of Fsk-induced NR4A2 gene expression at 5 uM pre-incubated for 1 hr before Fsk stimulation for 45 mins by qRT-PCR analysis; type: cell-based
Summary of the method: (§3)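 HEK293T cells in DMEM/10% FBS were pretreated with compounds, singly or in combination, for 1 h, then stimulated with Fsk (10 μM) for 45 min. Total RNA was isolated and NR4A2 transcript measured by qRT-PCR using the ΔΔCt method, with HPRT as reference. SEM of two independent experiments in triplicate; Student t-test.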

Homo sapiens [10] = species: Homo sapiens; experiment: as §2, with “activity by measuring combination index” for “activity”, “assay based Chou-Talalay method” for “assay”; type: cell-based
Summary of the method: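 CRE-driven Renilla luciferase reporter in transfected HEK293T cells. Combinations were added 30 min before Fsk (10 μM) for 5 h. Activity was normalised to protein. Combination indexes were calculated by the Chou-Talalay method: CI > 1.0 antagonism, CI = 1.0 additive, CI < 1.0 synergy.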

MDA-MB-231 [11] = experiment: Growth inhibition of human MDA-MB-231 cells at 0.5 to 1 uM incubated for 72 hrs by MTT assay; type: functional, cell-based
Summary of the method: (§4)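 MDA-MB-231 cells were seeded at 1000/well, attached overnight, then given compounds (alone or combined) for 72 h at 37 °C. MTT (0.5 mg/mL) was added for 3 h, formazan dissolved in DMSO, and A570 read. Growth % = 100×(A_treated − A_initial)/(A_control − A_initial), with time-0 baseline.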

MDA-MB-231 [12] = experiment: Synergistic potentiation of 2-(3-(2-Aminoethoxy)-2-naphthamido)-5-chlorophenyl 3-(3- Aminopropoxy)-2-naphthoate Dihydrochloride-induced growth inhibition of human MDA-MB-231 cells incubated for 72 hrs by MTT assay; type: functional; summary of the method: as §4
Homo sapiens [13] = species: Homo sapiens; experiment: Inhibition of CREB in HEK293T cells assessed as inhibition of Fsk-induced NR4A2 gene expression at 5 uM pre-incubated for 1 hr before Fsk stimulation for 45 mins by qRT-PCR analysis; type: cell-based; summary of the method: as §3

Row | Compound | IC50 [2] [µM] | solubility [3] [mg/mL] | Activity (Homo sapiens [6]) | Drug uptake [7] | other results
1 | Cl.Cl.NCCCOc1cc2ccccc2cc1C(=O)Oc1cc(Cl)ccc1NC(=O)c1cc2ccccc2cc1OCCN | 0.25 | > 100 |  |  | Drug metabolism [1]: 47%; Drug metabolism [4]: Metabolite detected; Drug metabolism [5]: 29%
2 | O=C1NCCOc2cc3ccccc3cc21 | > 50 |  | inactive | Active | 
3 | NCCCOc1cc2ccccc2cc1C(=O)Nc1ccc(Cl)cc1O | 26.3 |  | Active | Active | IC50 [8]: > 50 µM; Activity (Homo sapiens [9]): Active; CI (Homo sapiens [10]): < 1; growth inhibition (GI) (MDA-MB-231 [11]): inactive; CI (MDA-MB-231 [12]): <1; inhibition (Homo sapiens [13]): inactive
4 | Cl.NCCCOc1cc2ccccc2cc1C(=O)NCCOc1cc2ccccc2cc1C(=O)Nc1ccc(Cl)cc1O |  | < 0.5 |  |  | 
5 | CC(C)(C)OC(=O)NCCCOc1cc2ccccc2cc1C(=O)Nc1ccc(Cl)cc1OC(=O)C(C)(C)C |  |  |  | Active | 
